Data: ChEMBL document CHEMBL5357044, “Discovery of a dual-acting inhibitor of interleukin-1β and STATs for the treatment of inflammatory bowel disease” (RSC Med Chem, 2024)
Active and inactive are the calls of the source. No cut-off for these calls is given here.

Tests used:
[1] = molecular target: NACHT, LRR and PYD domains-containing protein 3 (Mus musculus, UniProt Q8R4B8); experiment: Inhibition of NLRP3 inflammasome activation in mouse J774.A1 cells assessed as reduction in LPS-stimulated IL-1beta level pretreated for 1 hr followed by nigericin treatment for 1 hr by ELISA; type: cell-based
Sequence of NACHT, LRR and PYD domains-containing protein 3 (Q8R4B8 whole entry, the tested form may be a part): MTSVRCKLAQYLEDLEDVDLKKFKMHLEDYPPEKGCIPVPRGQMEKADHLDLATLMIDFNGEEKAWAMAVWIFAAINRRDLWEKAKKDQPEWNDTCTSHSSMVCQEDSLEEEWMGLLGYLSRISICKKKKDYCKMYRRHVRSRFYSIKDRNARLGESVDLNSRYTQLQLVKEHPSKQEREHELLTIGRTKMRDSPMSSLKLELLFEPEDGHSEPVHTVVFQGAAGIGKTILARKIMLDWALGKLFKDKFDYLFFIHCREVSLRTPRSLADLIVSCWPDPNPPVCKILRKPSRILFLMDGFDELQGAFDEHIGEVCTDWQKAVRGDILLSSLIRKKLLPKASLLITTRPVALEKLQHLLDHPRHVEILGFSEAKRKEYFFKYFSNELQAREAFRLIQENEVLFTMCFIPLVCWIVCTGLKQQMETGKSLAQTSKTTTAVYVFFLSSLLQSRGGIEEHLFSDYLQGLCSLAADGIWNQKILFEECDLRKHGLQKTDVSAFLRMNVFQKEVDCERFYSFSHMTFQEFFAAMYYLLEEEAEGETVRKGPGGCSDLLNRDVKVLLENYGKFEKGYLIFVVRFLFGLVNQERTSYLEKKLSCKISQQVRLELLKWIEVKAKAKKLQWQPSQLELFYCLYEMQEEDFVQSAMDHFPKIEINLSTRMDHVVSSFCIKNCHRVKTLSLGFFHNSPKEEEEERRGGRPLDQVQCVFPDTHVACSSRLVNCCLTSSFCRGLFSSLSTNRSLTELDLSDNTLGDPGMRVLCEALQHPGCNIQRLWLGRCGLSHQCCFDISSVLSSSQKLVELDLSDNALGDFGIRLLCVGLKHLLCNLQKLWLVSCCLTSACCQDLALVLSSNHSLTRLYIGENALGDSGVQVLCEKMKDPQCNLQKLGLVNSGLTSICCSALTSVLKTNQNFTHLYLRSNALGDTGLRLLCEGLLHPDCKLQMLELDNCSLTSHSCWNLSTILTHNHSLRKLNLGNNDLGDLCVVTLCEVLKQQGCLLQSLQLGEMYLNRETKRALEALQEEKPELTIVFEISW
How it was run: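 J774A.1 cells (DMEM, 10% FBS) primed with LPS 1 μg mL−1 for 5 h, compound 1 h, then nigericin 10 μM for 1 h. Supernatant IL-1β by ELISA; IC50 from three separate determinations.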

Mus musculus [2] = experiment: Anti-colitis activity against DSS-induced ulcerative colitis mouse model assessed as increase in colon length at 10 mg/kg/day, po treated for 9 days; type: functional, organism-based; conditions: time 9.0 day
How it was run: (§1)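 DSS colitis: 2.5% DSS in drinking water days 1–7, water days 8–9. Salicylazosulfapyridine given daily by intragastric gavage, 10 mg kg−1. Body weight and fecal blood recorded daily; colon length measured at sacrifice on day 9.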

Colon [3] = experiment: Anti-colitis activity against DSS-induced ulcerative colitis mouse model assessed as increase in goblet cells in colon tissue at 10 mg/kg/day, po for 9 days by H and E staining based analysis; type: functional, organism-based; conditions: time 9.0 day
How it was run: (§2)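 H&E-stained colon sections (×20) scored for inflammatory cell infiltration, goblet cell depletion and crypt architecture. Samples were taken on day 9 from mice given 2.5% DSS water days 1–7 and daily intragastric SASP 10 mg kg−1.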

Mus musculus [4] = experiment: Anti-colitis activity against DSS-induced ulcerative colitis mouse model assessed as increase in body weight at 10 mg/kg/day, po treated for 9 days; type: functional, organism-based; conditions: time 9.0 day; how it was run: as §1
Colon [5] = experiment: Anti-colitis activity against DSS-induced ulcerative colitis mouse model assessed as increase in crypt architecture in colon tissue at 10 mg/kg/day, po for 9 days by H and E staining based analysis; type: functional, organism-based; conditions: time 9.0 day; how it was run: as §2
Mus musculus [6] = experiment: Anti-colitis activity against DSS-induced ulcerative colitis mouse model assessed as decrease in hemafecia at 10 mg/kg/day, po treated for 9 days; type: functional, organism-based; conditions: time 9.0 day; how it was run: as §1
Colon [7] = experiment: Anti-colitis activity against DSS-induced ulcerative colitis mouse model assessed as decrease in infiltration of inflammatory cells in colon tissue at 10 mg/kg/day, po for 9 days by H and E staining based analysis; type: functional, organism-based; conditions: time 9.0 day; how it was run: as §2

Cc1cc(/C=C/C(=O)c2ccc(C(=O)NCC(=O)O)cc2)cc(C)c1O
IC50 [1]: > 50 µM

CCN(CC)C(=S)Sc1ccc(C(=O)/C=C/c2cc(C)c(O)c(C)c2)cc1
IC50 [1]: 27.1 µM

CCOC(=O)c1ccc(C(=O)/C=C/c2cc(C)c(O)c(C)c2)cc1
IC50 [1]: 8.36 µM

CCOC(=O)CSc1ccc(C(=O)/C=C/c2cc(C)c(O)c(C)c2)cc1
IC50 [1]: 4.93 µM

CSc1ccc(C(=O)/C=C/c2cc(O)cc(O)c2)cc1
IC50 [1]: 1.57 µM

CCN(CC)C(=O)CNC(=O)c1ccc(C(=O)/C=C/c2cc(C)c(O)c(C)c2)cc1
IC50 [1]: 5.95 µM

Cc1cc(/C=C/C(=O)c2ccc(NC(=O)CCN(C)C)cc2)cc(C)c1O
IC50 [1]: 5.97 µM

CNC(=O)CNC(=O)c1ccc(C(=O)/C=C/c2cc(C)c(O)c(C)c2)cc1
IC50 [1]: 3.02 µM

Cc1cc(/C=C/C(=O)c2ccc3c(c2)COC32CNC2)cc(C)c1O
IC50 [1]: 5.21 µM

CCN(CC)C(=S)SCCC(=O)Nc1ccc(C(=O)/C=C/c2cc(C)c(O)c(C)c2)cc1
IC50 [1]: 3.8 µM

O=C(O)c1cc(/N=N/c2ccc(S(=O)(=O)Nc3ccccn3)cc2)ccc1O
Activity (Mus musculus [2]): Active | Activity (Colon [3]): Active | Activity (Mus musculus [4]): inactive | Activity (Colon [5]): Active | Activity (Mus musculus [6]): inactive | Activity (Colon [7]): Active

Cc1cc(/C=C/C(=O)c2ccc(C(=O)O)cc2)cc(C)c1O
IC50 [1]: > 50 µM

CCNC(=O)CNC(=O)c1ccc(C(=O)/C=C/c2cc(C)c(O)c(C)c2)cc1
IC50 [1]: 3.96 µM

Cc1cc(/C=C/C(=O)c2ccc(C(=O)NCC(=O)N(C)C)cc2)cc(C)c1O
IC50 [1]: 5.97 µM

Cc1cc(/C=C/C(=O)c2ccc(C(=O)N[C@@H](Cc3ccccc3)C(=O)O)cc2)cc(C)c1O
IC50 [1]: 3.37 µM

Cc1cc(/C=C/C(=O)c2ccc(C(=O)NCC(=O)Nc3ccccc3)cc2)cc(C)c1O
IC50 [1]: > 50 µM

CSc1ccc(C(=O)/C=C/c2cc(C)c(O)c(C)c2)cc1
IC50 [1]: 3.67 µM

COC(=O)[C@H](Cc1ccccc1)NC(=O)c1ccc(C(=O)/C=C/c2cc(C)c(O)c(C)c2)cc1
IC50 [1]: 1.09 µM

COC(=O)C1(C(=O)Nc2ccc(C(=O)/C=C/c3cc(C)c(O)c(C)c3)cc2)CC1
IC50 [1]: 3.01 µM

COC(=O)CNC(=O)c1ccc(C(=O)/C=C/c2cc(C)c(O)c(C)c2)cc1
IC50 [1]: 1.08 µM

COc1ccc(C(=O)/C=C/c2cc(C)c(O)c(C)c2)cc1
IC50 [1]: 14.4 µM
